{"data": "Measurements gathered from unrelated publications", "MMP2": "72 kDa type IV collagenase (MMP2, Homo sapiens, UniProt P08253)", "UCHL1": "Ubiquitin carboxyl-terminal hydrolase isozyme L1 (UCHL1, Homo sapiens, UniProt P09936)", "F10": "Coagulation factor X (F10, Homo sapiens, UniProt P00742)", "note": "Protocols differ between the studies behind these lines."}
{"Compound": "Cc1ncc(C)n2nc(/C=C/c3nc(N4CCCC4)cc(N4CCOCC4)n3)nc12", "target": "Prostacyclin receptor (PTGIR, Homo sapiens, UniProt P43119)", "test": "cell-free assay", "setting": "10 µM", "inhibition [%]": 22}
{"Compound": "O=C(Nc1cccnn1)N1CCN([C@@H]2CCOc3cc(C(F)(F)F)ccc32)CC1", "target": "MMP2", "test": "cell-free assay", "setting": "20 µM", "inhibition [%]": 20}
{"Compound": "Cn1cc(-c2cccc(N3CCc4c(sc5c4CC(C)(C)C5)C3=O)c2CO)cc(Nc2ccncn2)c1=O", "target": "G protein-coupled receptor kinase 5 (GRK5, Homo sapiens, UniProt P34947)", "test": "enzyme activity, inhibitor", "setting": "1 µM", "inhibition [%]": -5}
{"Compound": "COc1cc(Nc2ncc(F)c(Nc3ccc4c(n3)NC(=O)C(C)(C)O4)n2)cc(OC)c1OC", "target": "Epithelial discoidin domain-containing receptor 1 (DDR1, Homo sapiens, UniProt Q08345)", "test": "binding, competition with immobilised ligand", "setting": "10 µM", "inhibition [%]": 100}
{"Compound": "CCOC(=O)c1ccc(OC(=O)CCCCCNC(=N)N)cc1", "target": "UCHL1", "test": "enzyme activity, inhibitor", "setting": "10 µM", "inhibition [%]": 5}
{"Compound": "CC(C)=CCC[C@]1(C)C=Cc2c(O)c3c(c(CC=C(C)C)c2O1)O[C@]12C(=C[C@@H]4C[C@H]1C(C)(C)O[C@@]2(C/C=C(/C)C(=O)O)C4=O)C3=O", "target": "Histone-lysine N-methyltransferase SETD7 (SETD7, Homo sapiens, UniProt Q8WTS6)", "test": "cell-free assay", "setting": "10 µM", "inhibition [%]": -5}
{"Compound": "CC(C)C[C@H](NC(=O)[C@H](Cc1ccccc1)NC(=O)c1cnccn1)B(O)O", "target": "F10", "test": "enzyme activity, inhibitor", "setting": "33 µM", "inhibition [%]": 48.8}
{"Compound": "C#Cc1n[nH]c2c(-c3cn([C@@H](C)c4ccccn4)c(=O)[nH]c3=O)cc(F)cc12", "target": "Casein kinase I isoform gamma-1 (CSNK1G1, Homo sapiens, UniProt Q9HCP0)", "test": "enzyme activity, inhibitor", "setting": "0.1 µM", "inhibition [%]": 2.6}
{"Compound": "CN1CCN(c2nc(N)c3ccccc3n2)CC1", "target": "Neuronal acetylcholine receptor subunit alpha-7 (CHRNA7, Homo sapiens, UniProt P36544)", "test": "ligand displacement, radioligand", "setting": "0.1 µM", "inhibition [%]": 31.9}
{"Compound": "N=C(N)c1ccc2cc(OC(=O)c3ccc(N=C(N)N)cc3)ccc2c1", "target": "UCHL1", "test": "enzyme activity, inhibitor", "setting": "10 µM", "inhibition [%]": 0}
{"Compound": "Cn1cc(-c2cc(F)cc(N3CCn4c(cc5c4CCCC5)C3=O)c2CO)cc(Nc2ccc(N3CCN(C4COC4)CC3)cn2)c1=O", "target": "G protein-coupled receptor kinase 6 (GRK6, Homo sapiens, UniProt P43250)", "test": "enzyme activity, inhibitor", "setting": "0.1 µM", "inhibition [%]": 4}
{"Compound": "COc1ccc(S(=O)(=O)N(CC(=O)NO)CC(C)C)cc1", "target": "MMP2", "test": "enzyme activity, inhibitor", "setting": "0.1 µM", "inhibition [%]": 71}
{"Compound": "CCN(CC)CCCC[C@H](NC(=O)[C@H](CC(C)C)NC(=O)[C@H](C)NC(=O)[C@H](Cc1ccccc1)NC(=O)c1ccc(C(C)(C)C)cc1)C(=O)N[C@@H](CO)C(=O)OC", "target": "Beta-2 adrenergic receptor (ADRB2, Homo sapiens, UniProt P07550)", "test": "ligand displacement, radioligand", "setting": "10 µM", "inhibition [%]": -1}
{"Compound": "CN(C)C(=O)COC(=O)Cc1ccc(OC(=O)c2ccc(NC(=N)N)cc2)cc1", "target": "MMP2", "test": "enzyme activity, inhibitor", "setting": "10 µM", "inhibition [%]": 83}
{"Compound": "C[C@H](C(=O)N[C@H]1COc2ccccc2[C@@H]1S(C)(=O)=O)c1ccc(F)cc1", "target": "F10", "test": "enzyme activity, inhibitor", "setting": "10 µM", "inhibition [%]": -3}
